Results: ChEMBL document CHEMBL5058577, “EUbOPEN Chemogenomics Library 2 (Multiplex)” (2022)
Where “and” joins values, the source holds several entries; their conditions need not be identical. Identical values can stand only once.

Test system: HEK-293T
Experiment: Multiplex assay against HEK293T
Assay type: toxicity, cell-based
Conditions: human, 10 µM, compound concentration 10 uM
Outline: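 Cells stained live at seeding with Hoechst33342, BioTracker Green Microtubule Cytoskeleton Dye, MitoTracker Red and Annexin V Alexa Fluor 680 were imaged on a CQ1 microscope at 37°C and 5% CO2 after compound addition. Their classification by CellPathfinder machine-learning gating ran from Hoechst high-intensity objects versus normal cells, to healthy, pyknosed or fragmented nuclei among normal cells, to mitotic or apoptotic among pyknosed cells. Tubulin, mitochondrial-mass and membrane-permeability phenotypes are per cents of healthy-nucleus cells.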

`CC(=O)O[C@H]1C(=O)[C@@]2(C)[C@H]([C@H](OC(=O)c3ccccc3)[C@]3(O)C[C@H](OC(=O)[C@H](O)[C@@H](NC(=O)c4ccccc4)c4ccccc4)C(C)=C1C3(C)C)[C@]1(OC(C)=O)CO[C@@H]1C[C@@H]2O` [PACLITAXEL] was tested, and the “Population Apoptotic (%)” value (12 h, replicate 1) was 41% and 51%, the “Population Fragmented Nuclei (%)” value (12 h, replicate 1) was 7% and 4% and the “Population Healthy Nuclei (%)” value (12 h, replicate 1) was 74% and 79%. The “Population Hoechst High Intensity Objects (%)” value (12 h, replicate 1) was 16% and 12%, the “Population Membrane Permeable-Phenotype (%)” value (12 h, replicate 1) was 0% and the “Population Mitochondria Different-Phenotype (%)” value (12 h, replicate 1) was 79% and 70%. The “Population Mitotic Cells (%)” value (12 h, replicate 1) was 58% and 48%, the “Population Normal (%)” value (12 h, replicate 1) was 83% and 87% and the “Population Pyknosed Nuclei (%)” value (12 h, replicate 1) was 17% and 15%. For the same compound, the “Population Tubulin-Different-Phenotype (%)” value (12 h, replicate 1) was 11% and 9%, the “Population Apoptotic (%)” value (12 h, replicate 2) was 56% and 47% and the “Population Fragmented Nuclei (%)” value (12 h, replicate 2) was 5% and 2%. For the same compound, the “Population Healthy Nuclei (%)” value (12 h, replicate 2) was 64% and 75%, the “Population Hoechst High Intensity Objects (%)” value (12 h, replicate 2) was 14% and the “Population Mitochondria Different-Phenotype (%)” value (12 h, replicate 2) was 84% and 85%. The “Population Mitotic Cells (%)” value (12 h, replicate 2) was 43% and 52%, the “Population Normal (%)” value (12 h, replicate 2) was 85% and the “Population Pyknosed Nuclei (%)” value (12 h, replicate 2) was 29% and 22%. For the same compound, the “Population Tubulin-Different-Phenotype (%)” value (12 h, replicate 2) was 16% and 17%, the “Population Apoptotic (%)” value (24 h, replicate 1) was 35% and 34% and the “Population Fragmented Nuclei (%)” value (24 h, replicate 1) was 10% and 9%. For the same compound, the “Population Healthy Nuclei (%)” value (24 h, replicate 1) was 70% and 73%, the “Population Hoechst High Intensity Objects (%)” value (24 h, replicate 1) was 16% and 14% and the “Population Membrane Permeable-Phenotype (%)” value (24 h, replicate 1) was 0%. For the same compound, the “Population Mitochondria Different-Phenotype (%)” value (24 h, replicate 1) was 72% and 68%, the “Population Mitotic Cells (%)” value (24 h, replicate 1) was 64% and 65% and the “Population Normal (%)” value (24 h, replicate 1) was 83% and 85%. For the same compound, the “Population Pyknosed Nuclei (%)” value (24 h, replicate 1) was 18% and 16%, the “Population Tubulin-Different-Phenotype (%)” value (24 h, replicate 1) was 8% and 7% and the “Population Apoptotic (%)” value (24 h, replicate 2) was 47% and 55%. For the same compound, the “Population Fragmented Nuclei (%)” value (24 h, replicate 2) was 8% and 7%, the “Population Healthy Nuclei (%)” value (24 h, replicate 2) was 75% and the “Population Hoechst High Intensity Objects (%)” value (24 h, replicate 2) was 15%. The “Population Mitochondria Different-Phenotype (%)” value (24 h, replicate 2) was 82% and 75%, the “Population Mitotic Cells (%)” value (24 h, replicate 2) was 52% and 44% and the “Population Normal (%)” value (24 h, replicate 2) was 84%. The “Population Pyknosed Nuclei (%)” value (24 h, replicate 2) was 17%, the “Population Tubulin-Different-Phenotype (%)” value (24 h, replicate 2) was 16% and 11% and the “Population Apoptotic (%)” value (48 h, replicate 1) was 29% and 38%. The “Population Fragmented Nuclei (%)” value (48 h, replicate 1) was 15% and 10%, the “Population Healthy Nuclei (%)” value (48 h, replicate 1) was 68% and 75% and the “Population Hoechst High Intensity Objects (%)” value (48 h, replicate 1) was 11% and 10%. The “Population Membrane Permeable-Phenotype (%)” value (48 h, replicate 1) was 0%, the “Population Mitochondria Different-Phenotype (%)” value (48 h, replicate 1) was 64% and 60% and the “Population Mitotic Cells (%)” value (48 h, replicate 1) was 70% and 62%. The “Population Normal (%)” value (48 h, replicate 1) was 88% and 89%, the “Population Pyknosed Nuclei (%)” value (48 h, replicate 1) was 15% and 14% and the “Population Tubulin-Different-Phenotype (%)” value (48 h, replicate 1) was 2% and 6%. The “Population Apoptotic (%)” value (48 h, replicate 2) was 69% and 57%, the “Population Fragmented Nuclei (%)” value (48 h, replicate 2) was 13% and the “Population Healthy Nuclei (%)” value (48 h, replicate 2) was 70% and 73%. The “Population Mitochondria Different-Phenotype (%)” value (48 h, replicate 2) was 70% and 68%, the “Population Mitotic Cells (%)” value (48 h, replicate 2) was 30% and 42% and the “Population Pyknosed Nuclei (%)” value (48 h, replicate 2) was 19% and 13%. The “Population Tubulin-Different-Phenotype (%)” value (48 h, replicate 2) was 11%.
